Active and inactive are the calls of the source. No cut-off for these calls is given here.
Experiments:
Histone deacetylase 1 = Histone deacetylase 1 (Homo sapiens, UniProt Q13547); experiment: Inhibition of full length His-tagged human recombinant HDAC1 expressed in baculovirus system using fluor de Lys as substrate by fluorometric analysis
[1] = target: T1, Protein deacetylase HDAC6 (Homo sapiens, UniProt Q9UBN7); experiment: Inhibition of full length His-tagged human recombinant HDAC6 expressed in baculovirus system using fluor de Lys as substrate by fluorometric analysis
T1 sequence (Q9UBN7 whole entry): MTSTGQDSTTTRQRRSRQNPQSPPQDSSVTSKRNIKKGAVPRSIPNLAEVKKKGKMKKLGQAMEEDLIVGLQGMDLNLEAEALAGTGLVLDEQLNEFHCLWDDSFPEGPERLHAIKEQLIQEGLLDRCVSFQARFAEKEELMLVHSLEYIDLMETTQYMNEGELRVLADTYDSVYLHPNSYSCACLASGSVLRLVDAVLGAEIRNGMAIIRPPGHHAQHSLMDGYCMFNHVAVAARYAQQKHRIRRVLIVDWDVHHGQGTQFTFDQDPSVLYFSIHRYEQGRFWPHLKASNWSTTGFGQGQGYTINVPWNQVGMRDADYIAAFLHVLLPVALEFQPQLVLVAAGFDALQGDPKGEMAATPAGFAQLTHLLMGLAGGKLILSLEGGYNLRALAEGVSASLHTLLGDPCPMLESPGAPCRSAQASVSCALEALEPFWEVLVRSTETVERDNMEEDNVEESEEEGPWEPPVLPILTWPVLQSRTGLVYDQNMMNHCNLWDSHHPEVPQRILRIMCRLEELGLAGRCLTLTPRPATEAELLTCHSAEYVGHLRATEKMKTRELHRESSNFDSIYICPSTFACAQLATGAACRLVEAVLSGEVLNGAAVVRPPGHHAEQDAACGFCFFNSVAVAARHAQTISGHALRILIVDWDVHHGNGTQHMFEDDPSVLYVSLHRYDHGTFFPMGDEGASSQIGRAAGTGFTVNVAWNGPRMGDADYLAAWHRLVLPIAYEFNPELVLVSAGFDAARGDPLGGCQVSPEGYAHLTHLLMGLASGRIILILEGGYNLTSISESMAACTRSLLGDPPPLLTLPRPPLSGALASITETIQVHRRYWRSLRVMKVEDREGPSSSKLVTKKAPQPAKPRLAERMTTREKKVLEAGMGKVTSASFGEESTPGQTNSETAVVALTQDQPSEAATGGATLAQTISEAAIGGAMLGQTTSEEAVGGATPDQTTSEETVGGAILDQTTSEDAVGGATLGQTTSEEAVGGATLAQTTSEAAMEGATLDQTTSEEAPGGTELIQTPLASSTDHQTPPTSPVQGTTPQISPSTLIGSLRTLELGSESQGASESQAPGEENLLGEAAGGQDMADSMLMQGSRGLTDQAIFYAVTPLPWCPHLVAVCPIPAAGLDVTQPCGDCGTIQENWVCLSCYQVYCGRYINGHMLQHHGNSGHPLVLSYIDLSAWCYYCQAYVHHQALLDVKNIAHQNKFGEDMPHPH

Histone deacetylase = experiment: Inhibition of HDAC in human HeLa cell extract using fluor de Lys as substrate after 15 mins by fluorometric analysis; assay type: protein assay
NB-4 [2] = experiment: Induction of apoptosis in human NB4 cells after 48 hrs by Annexin V test; assay type: functional, cell-based; conditions: NB-4, 48 h
HCT-116 = experiment: Antiproliferative activity against human HCT116 cells after 72 hrs by CellTiter-Glo assay; assay type: functional, cell-based; conditions: HCT-116, 72 h
K562 = experiment: Antiproliferative activity against human K562 cells after 72 hrs by CellTiter-Glo assay; assay type: functional, cell-based; conditions: K562, 72 h
[3] = target: T2, Histone deacetylase (Homo sapiens) (UniProt Q13547+O15379+Q9UBN7+Q92769+Q9UQL6+Q8WUI4+Q9BY41+Q96DB2+P56524+Q9UKV0+Q969S8); conditions: HeLa, at 1 µM
A549 = experiment: Antiproliferative activity against human A549 cells after 72 hrs by CellTiter-Glo assay; assay type: functional, cell-based; conditions: A549, 72 h
NB-4 [4] = experiment: Induction of apoptosis in human NB4 cells assessed apoptotic cells at 0.5 uM using Annexin-V-Fluos and propidium iodide staining by cytofluorimetric analysis (reference value: 7.2 %); assay type: functional
NB-4 [5] = experiment: Induction of apoptosis in human NB4 cells assessed increase in apoptotic bodies at 1 to 2 uM using Giemsa staining by microscopic analysis; assay type: functional, cell-based
NB-4 [6] = experiment: Induction of apoptosis in human NB4 cells assessed increase in cell shrinking using Giemsa staining by microscopic analysis; assay type: functional, cell-based
[7] = target: T2, Histone deacetylase (Homo sapiens); experiment: Inhibition of HDAC in human NB4 cells assessed as histone H3 acetylation at 1 uM by densitometric analysis; assay type: cell-based; conditions: NB-4
Procedure, shortened: (§1)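 NB4 cells (1×10^5/ml) exposed 6 h to 0, 0.5, 1 or 2 μM drug (DMSO vehicle ≤0.3%). Lysed in 1% Triton X-100/1 mM PMSF/40 mM Tris-HCl pH 8.0/150 mM NaCl and sonicated. Run on 12.5% SDS-PAGE, blotted, probed with rabbit anti-acetyl-H3 or -H4 plus peroxidase secondary, ECL. Densitometry against α-tubulin, treated vs untreated, from one typical experiment.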

[8] = target: T2, Histone deacetylase (Homo sapiens); experiment: Inhibition of HDAC in human NB4 cells assessed as histone H4 acetylation after 6 hrs by Western blot/immunostaining analysis; assay type: cell-based; conditions: NB-4; procedure, shortened: as §1
[9] = target: T2, Histone deacetylase (Homo sapiens); experiment: Inhibition of HDAC in human NB4 cells assessed as histone H4 acetylation at 0.5 uM by densitometric analysis; assay type: cell-based; conditions: NB-4; procedure, shortened: as §1
[10] = target: T2, Histone deacetylase (Homo sapiens); experiment: Inhibition of HDAC in human NB4 cells assessed as histone H3 acetylation at 0.5 uM by densitometric analysis; assay type: cell-based; conditions: NB-4; procedure, shortened: as §1
[11] = target: T2, Histone deacetylase (Homo sapiens); experiment: Inhibition of HDAC in human NB4 cells assessed as histone H4 acetylation at 1 uM by densitometric analysis; assay type: cell-based; conditions: NB-4; procedure, shortened: as §1
NB-4 [12] = experiment: Induction of apoptosis in human NB4 cells assessed fragmentation using Giemsa staining by microscopic analysis; assay type: functional, cell-based
NB-4 [13] = experiment: Induction of apoptosis in human NB4 cells assessed apoptotic cells at 1 uM using Annexin-V-Fluos and propidium iodide staining by cytofluorimetric analysis (reference value: 7.2 %); assay type: functional
[14] = target: T2, Histone deacetylase (Homo sapiens); experiment: Inhibition of HDAC in human NB4 cells assessed as histone H3 acetylation after 6 hrs by Western blot/immunostaining analysis; assay type: cell-based; conditions: NB-4; procedure, shortened: as §1
NB-4 [15] = experiment: Induction of apoptosis in human NB4 cells assessed apoptotic cells at 2 uM using Annexin-V-Fluos and propidium iodide staining by cytofluorimetric analysis (reference value: 7.2 %); assay type: functional
NB-4 [16] = experiment: Cytotoxicity against human NB4 cells assessed as cell viability after 48 hrs by trypan blue exclusion test; assay type: functional, cell-based; conditions: NB-4, 48 h

Histone deacetylase 1, sequence (Q13547 whole entry): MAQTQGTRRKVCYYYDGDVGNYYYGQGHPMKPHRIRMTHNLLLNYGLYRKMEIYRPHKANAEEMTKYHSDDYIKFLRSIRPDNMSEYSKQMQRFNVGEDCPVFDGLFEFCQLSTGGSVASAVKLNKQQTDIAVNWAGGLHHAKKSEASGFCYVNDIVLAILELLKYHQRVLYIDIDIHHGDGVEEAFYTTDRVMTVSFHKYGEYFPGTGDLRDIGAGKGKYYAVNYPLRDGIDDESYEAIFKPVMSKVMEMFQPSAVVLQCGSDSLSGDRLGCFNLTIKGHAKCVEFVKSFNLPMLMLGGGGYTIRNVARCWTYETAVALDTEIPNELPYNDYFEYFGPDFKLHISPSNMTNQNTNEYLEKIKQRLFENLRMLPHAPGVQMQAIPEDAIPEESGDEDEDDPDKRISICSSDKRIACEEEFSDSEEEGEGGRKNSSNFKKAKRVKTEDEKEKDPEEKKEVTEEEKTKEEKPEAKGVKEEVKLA

CN1C(=O)C(N)N=C(c2ccccc2)c2cc(C#CCCCC(=O)NO)ccc21 (racemic)
IC50 (Histone deacetylase 1): 1090 nM
IC50 [1]: > 100000 nM

C[C@@H]1N=C(c2ccccc2)c2cc(C#CCCCC(=O)NO)ccc2NC1=O
IC50 (Histone deacetylase): 340 nM
IC50 (NB-4 [2]): 3040 nM
IC50 (HCT-116): 970 nM
IC50 (Histone deacetylase 1): 490 nM
IC50 (K562): 1400 nM
inhibition [3]: 65%
IC50 [1]: 460 nM
IC50 (A549): 2820 nM

CN1C(=O)C(NC(=O)CCCCCCCC(=O)NO)N=C(c2ccccc2)c2ccccc21 (racemic)
IC50 (Histone deacetylase): 600 nM
IC50 (NB-4 [2]): 4000 nM
IC50 (HCT-116): 3930 nM
IC50 (Histone deacetylase 1): 480 nM
IC50 (K562): 4590 nM
inhibition [3]: 57%
IC50 [1]: 9080 nM
IC50 (A549): 7950 nM

CN1C(=O)CN=C(c2ccccc2)c2cc(C#C/C=C/C(=O)NO)ccc21
IC50 (Histone deacetylase): 160 nM
IC50 (NB-4 [2]): 2600 nM
IC50 (HCT-116): 460 nM
IC50 (Histone deacetylase 1): 440 nM
IC50 (K562): 780 nM
inhibition [3]: 82%
IC50 [1]: 7720 nM
IC50 (A549): 1300 nM

CN1C(=O)C(NC(=O)CCCCC(=O)NO)N=C(c2ccccc2)c2ccccc21 (racemic)
IC50 (Histone deacetylase): 380 nM
IC50 (NB-4 [2]): 1910 nM
IC50 (HCT-116): 2010 nM
IC50 (Histone deacetylase 1): 420 nM
IC50 (K562): 3280 nM
inhibition [3]: 70%
IC50 [1]: > 100000 nM
IC50 (A549): 5440 nM

CN1C(=O)[C@@H](NC(=O)CCCCCCC(=O)NO)N=C(c2ccccc2)c2ccccc21
IC50 (Histone deacetylase): 120 nM
IC50 (NB-4 [2]): 860 nM
Activity (NB-4 [4]): 8.6%
Activity (NB-4 [5]): Active
IC50 (HCT-116): 470 nM
IC50 (Histone deacetylase 1): 550 nM
Activity (NB-4 [6]): Dose-dependent effect
IC50 (K562): 720 nM
inhibition [7]: 84%
inhibition [3]: 88%
inhibition [8]: Dose-dependent effect
inhibition [9]: 8%
inhibition [10]: 50%
inhibition [11]: 51%
IC50 [1]: 400 nM
Activity (NB-4 [12]): Dose-dependent effect
Activity (NB-4 [13]): 66.2%
inhibition [14]: Dose-dependent effect
IC50 (A549): 1440 nM
Activity (NB-4 [15]): 83.4%
IC50 (NB-4 [16]): 460 nM

CN1C(=O)CN=C(c2ccccc2)c2cc(C#CCCCC(=O)NO)ccc21
IC50 (NB-4 [2]): 1950 nM
IC50 (HCT-116): 2620 nM
IC50 (K562): 4970 nM
inhibition [3]: 39%
IC50 (A549): 5950 nM

CN1C(=O)C(NC(=O)CCCCCC(=O)NO)N=C(c2ccccc2)c2ccccc21 (racemic)
IC50 (Histone deacetylase): 320 nM
IC50 (NB-4 [2]): 2560 nM
IC50 (HCT-116): 1440 nM
IC50 (Histone deacetylase 1): 270 nM
IC50 (K562): 1840 nM
inhibition [3]: 73%
IC50 [1]: 180 nM
IC50 (A549): 4420 nM

O=C(CCCCCCC(=O)N1CCN=C(c2ccccc2)c2ccccc21)NO
IC50 (Histone deacetylase): 180 nM
IC50 (NB-4 [2]): 3990 nM
IC50 (HCT-116): 1440 nM
IC50 (Histone deacetylase 1): 250 nM
IC50 (K562): 1670 nM
inhibition [3]: 82%
IC50 [1]: 1120 nM
IC50 (A549): 2540 nM

CN1C(=O)[C@H](NC(=O)CCCCCCC(=O)NO)N=C(c2ccccc2)c2ccccc21
IC50 (Histone deacetylase): 310 nM
IC50 (NB-4 [2]): > 5000 nM
IC50 (HCT-116): 1070 nM
IC50 (Histone deacetylase 1): 700 nM
IC50 (K562): 1720 nM
inhibition [3]: 73%
IC50 [1]: 6500 nM
IC50 (A549): 2690 nM

CN1C(=O)CN=C(c2ccccc2)c2cc(C#CCCC(=O)NO)ccc21
IC50 (NB-4 [2]): > 5000 nM
IC50 (HCT-116): 6540 nM
IC50 (Histone deacetylase 1): 2750 nM
IC50 (K562): 8220 nM
inhibition [3]: 22%
IC50 [1]: > 100000 nM
IC50 (A549): 10300 nM

CN1C(=O)C(NC(=O)CCCCCCC(=O)NO)N=C(c2ccccc2)c2ccccc21 (racemic)
IC50 (NB-4 [2]): 1200 nM

CN1C(=O)CN=C(c2ccccc2)c2cc(C#CCCCCC(=O)NO)ccc21
IC50 (NB-4 [2]): 4090 nM
IC50 (HCT-116): 1860 nM
IC50 (Histone deacetylase 1): 1900 nM
IC50 (K562): 2670 nM
inhibition [3]: 36%
IC50 [1]: 5900 nM
IC50 (A549): 2690 nM

Reference: ChEMBL document CHEMBL2406989, “Design, synthesis and preliminary evaluation of a series of histone deacetylase inhibitors carrying a benzodiazepine ring” (Eur J Med Chem, 2013)
